According to ChEMBL document CHEMBL4041530, “Development of spiroguanidine-derived α7 neuronal nicotinic receptor partial agonists” (Bioorg Med Chem Lett, 2017):

Tests used:
[1] = biological target: T1, 5-hydroxytryptamine receptor 3A (Homo sapiens, UniProt P46098); experiment: Antagonist activity at 5-HT3A receptor (unknown origin) assessed as decrease in calcium influx by Fluo-4-AM dye based FLIPR assay
T1 sequence (P46098 whole entry): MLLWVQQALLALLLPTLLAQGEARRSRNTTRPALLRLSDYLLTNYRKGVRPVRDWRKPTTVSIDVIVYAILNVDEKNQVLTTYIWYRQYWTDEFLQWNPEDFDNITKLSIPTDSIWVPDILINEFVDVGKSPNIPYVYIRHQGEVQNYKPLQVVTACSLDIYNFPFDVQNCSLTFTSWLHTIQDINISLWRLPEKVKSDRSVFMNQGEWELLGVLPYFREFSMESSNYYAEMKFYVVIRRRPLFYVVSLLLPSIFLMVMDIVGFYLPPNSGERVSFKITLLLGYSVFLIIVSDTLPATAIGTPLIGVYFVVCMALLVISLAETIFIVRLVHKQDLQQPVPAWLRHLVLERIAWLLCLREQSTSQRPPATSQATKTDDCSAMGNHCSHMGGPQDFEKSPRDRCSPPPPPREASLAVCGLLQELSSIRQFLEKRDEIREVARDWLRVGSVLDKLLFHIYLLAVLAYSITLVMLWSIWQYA
Summary of the method: (§1)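 Ca2+-based fluorescence imaging plate reader screen, run as two assays: α7 nAChR agonism and 5-HT3A receptor antagonism. Number of determinations recorded per value.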

[2] = biological target: Neuronal acetylcholine receptor subunit alpha-7 (Homo sapiens, UniProt P36544); experiment: Agonist activity at alpha7 nAChR (unknown origin) expressed in HEK293 cells assessed as increase in calcium influx by Fluo-4-AM dye based FLIPR assay; format: cell-based; summary of the method: as §1
Sequence of Neuronal acetylcholine receptor subunit alpha-7 (Homo sapiens, UniProt P36544) (P36544 whole entry): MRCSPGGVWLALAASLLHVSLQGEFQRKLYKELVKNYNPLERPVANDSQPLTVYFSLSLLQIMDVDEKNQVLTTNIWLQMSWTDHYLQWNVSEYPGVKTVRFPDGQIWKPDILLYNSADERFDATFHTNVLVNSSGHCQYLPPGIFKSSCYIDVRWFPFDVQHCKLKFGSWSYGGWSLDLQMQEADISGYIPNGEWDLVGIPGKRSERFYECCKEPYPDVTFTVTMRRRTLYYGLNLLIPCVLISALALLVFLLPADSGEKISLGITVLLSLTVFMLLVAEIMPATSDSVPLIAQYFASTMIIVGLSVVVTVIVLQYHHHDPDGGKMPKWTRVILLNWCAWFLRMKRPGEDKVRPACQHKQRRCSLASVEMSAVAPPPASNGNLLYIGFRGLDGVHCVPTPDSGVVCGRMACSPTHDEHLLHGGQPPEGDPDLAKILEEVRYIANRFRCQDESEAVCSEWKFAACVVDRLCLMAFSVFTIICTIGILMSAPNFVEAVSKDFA

[3] = biological target: Neuronal acetylcholine receptor subunit alpha-7 (Rattus norvegicus, UniProt Q05941); experiment: Agonist activity at rat alpha7 nAChR expressed in HEK293 cells co-expressing human RIC-3 assessed as area under current curve at holding potential of -90 mV by whole-cell voltage clamp electrophysiology method; format: cell-based
Sequence of Neuronal acetylcholine receptor subunit alpha-7 (Rattus norvegicus, UniProt Q05941) (Q05941 whole entry): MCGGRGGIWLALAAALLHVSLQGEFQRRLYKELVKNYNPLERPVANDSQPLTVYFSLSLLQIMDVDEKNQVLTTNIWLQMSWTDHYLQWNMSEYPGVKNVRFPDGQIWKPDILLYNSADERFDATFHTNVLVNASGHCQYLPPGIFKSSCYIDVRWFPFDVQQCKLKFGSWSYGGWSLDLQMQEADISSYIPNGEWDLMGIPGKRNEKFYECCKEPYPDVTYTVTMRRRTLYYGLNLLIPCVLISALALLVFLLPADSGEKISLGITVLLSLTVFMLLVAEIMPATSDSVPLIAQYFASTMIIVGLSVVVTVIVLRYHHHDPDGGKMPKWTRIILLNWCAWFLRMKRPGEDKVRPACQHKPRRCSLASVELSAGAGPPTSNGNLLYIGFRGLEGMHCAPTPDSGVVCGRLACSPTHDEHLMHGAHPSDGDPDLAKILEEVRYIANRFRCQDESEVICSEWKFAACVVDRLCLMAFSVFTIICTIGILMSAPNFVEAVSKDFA
Summary of the method: (§2)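 Concentration-response patch-clamp electrophysiology in HEK-293 cells expressing rat α7 nAChR. EC50 is taken from response area. Efficacy is given as Ymax from both area and peak response.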

[4] = biological target: Neuronal acetylcholine receptor subunit alpha-7 (Rattus norvegicus) (UniProt Q05941); experiment: Agonist activity at rat alpha7 nAChR expressed in HEK293 cells co-expressing human RIC-3 assessed as maximum peak current at 10 uM at holding potential of -90 mV by whole-cell voltage clamp electrophysiology method relative to acetylcholine; format: cell-based; summary of the method: as §2
Sequence of Neuronal acetylcholine receptor subunit alpha-7 (Rattus norvegicus) (Q05941 whole entry): as above

[5] = species on record: Homo sapiens; experiment: Selectivity ratio of IC50 for 5-HT3A receptor (unknown origin) to EC50 for alpha7 nAChR (unknown origin) expressed in HEK293 cells; format: cell-based
Summary of the method: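 Selectivity ratio calculated as 5-HT3A IC50 (FLIPR Ca2+ antagonist assay) divided by α7 EC50 (FLIPR Ca2+ agonist assay).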

[6] = biological target: Neuronal acetylcholine receptor subunit alpha-7 (Rattus norvegicus) (UniProt Q05941); experiment: Agonist activity at rat alpha7 nAChR expressed in HEK293 cells co-expressing human RIC-3 assessed as area under current curve at 10 uM at holding potential of -90 mV by whole-cell voltage clamp electrophysiology method relative to acetylcholine; format: cell-based; summary of the method: as §2
[7] = system: Rattus norvegicus; experiment: In vivo agonist activity at alpha7 nAChR in Wistar rat assessed as induction of c-fos gene expression in medial prefrontal cortex at 3 mg/kg, sc after 2 hrs by qPCR method relative to control; format: functional
Summary of the method: (§3)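 Rats dosed sc (0.3–10 mg/kg; vehicle 2 mL/kg sc) and c-fos and Arc expression measured in medial prefrontal cortex. Values are normalized to vehicle, mean ± SEM, N = 8. Comparison with vehicle by Dunnett's multiple comparison test (adjusted p). β2-microglobulin served as endogenous control. Plasma and brain/plasma levels were sampled at 3 and 10 mg/kg.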

[8] = Drug uptake in Wistar rat brain at 1 mg/kg, sc after 2 hrs; format: ADME, organism-based; details: read-out: Drug uptake
[9] = Plasma concentration in Wistar rat at 1 mg/kg, sc after 2 hrs; format: ADME, organism-based
[10] = system: Rattus norvegicus; experiment: In vivo agonist activity at alpha7 nAChR in Wistar rat assessed as induction of Arc gene expression in medial prefrontal cortex at 1 mg/kg, sc after 2 hrs by qPCR method relative to control; format: functional; summary of the method: as §3
[11] = Plasma concentration in Wistar rat at 3 mg/kg, sc after 2 hrs; format: ADME, organism-based
Summary of the method: (§4)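 Plasma concentration and brain/plasma ratio measured at 3 and 10 mg/kg sc, in the same rats used for the prefrontal c-fos/Arc expression study.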

[12] = system: Rattus norvegicus; experiment: In vivo agonist activity at alpha7 nAChR in Wistar rat assessed as induction of c-fos gene expression in medial prefrontal cortex at 10 mg/kg, sc after 2 hrs by qPCR method relative to control; format: functional
Summary of the method: (§5)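 Rats dosed sc at 0.3–10 mg/kg, or with vehicle at 2 mL/kg sc. Medial prefrontal cortex was assayed for c-fos and Arc expression, normalized to vehicle, with β2-microglobulin as the endogenous control. Data are mean ± SEM, N = 8. Dunnett's multiple comparison test against vehicle gave adjusted p values.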

[13] = biological target: Neuronal acetylcholine receptor subunit alpha-7 (Rattus norvegicus) (UniProt Q05941); experiment: Displacement of [125I]Tyr54-alpha-Bungarotoxin from rat alpha7 nAChR expressed in HEK293 cell membranes co-expressing human RIC-3 after 2 hrs by gamma counting method
[14] = Ratio of drug uptake in Wistar rat brain to plasma at 0.3 mg/kg, sc after 2 hrs; format: ADME, organism-based; details: read-out: BPR
[15] = system: Rattus norvegicus; experiment: In vivo agonist activity at alpha7 nAChR in Wistar rat assessed as induction of Arc gene expression in medial prefrontal cortex at 0.3 mg/kg, sc after 2 hrs by qPCR method relative to control; format: functional; summary of the method: as §3
[16] = system: Rattus norvegicus; experiment: In vivo agonist activity at alpha7 nAChR in Wistar rat assessed as induction of c-fos gene expression in medial prefrontal cortex at 1 mg/kg, sc after 2 hrs by qPCR method relative to control; format: functional; summary of the method: as §3
[17] = Drug uptake in Wistar rat brain at 10 mg/kg, sc after 2 hrs; format: ADME, organism-based; details: read-out: Drug uptake
[18] = system: Rattus norvegicus; experiment: In vivo agonist activity at alpha7 nAChR in Wistar rat assessed as induction of Arc gene expression in medial prefrontal cortex at 3 mg/kg, sc after 2 hrs by qPCR method relative to control; format: functional; summary of the method: as §3
[19] = system: Rattus norvegicus; experiment: In vivo agonist activity at alpha7 nAChR in Wistar rat assessed as induction of c-fos gene expression in medial prefrontal cortex at 0.3 mg/kg, sc after 2 hrs by qPCR method relative to control; format: functional; summary of the method: as §3
[20] = Drug uptake in Wistar rat brain at 3 mg/kg, sc after 2 hrs; format: ADME, organism-based; details: read-out: Drug uptake
[21] = Ratio of drug uptake in Wistar rat brain to plasma at 3 mg/kg, sc after 2 hrs; format: ADME, organism-based; details: read-out: BPR; summary of the method: as §4
[22] = Drug uptake in Wistar rat brain at 0.3 mg/kg, sc after 2 hrs; format: ADME, organism-based; details: read-out: Drug uptake
[23] = Plasma concentration in Wistar rat at 10 mg/kg, sc after 2 hrs; format: ADME, organism-based; summary of the method: as §4
[24] = system: Rattus norvegicus; experiment: In vivo agonist activity at alpha7 nAChR in Wistar rat assessed as induction of Arc gene expression in medial prefrontal cortex at 10 mg/kg, sc after 2 hrs by qPCR method relative to control; format: functional; summary of the method: as §5
[25] = system: Rattus norvegicus; experiment: Effect on beta2-microglobulin gene expression in Wistar rat medial prefrontal cortex at 0.3 to 10 mg/kg, sc after 2 hrs by qPCR method; format: ADME, organism-based; details: in vivo; summary of the method: as §5
[26] = Ratio of drug uptake in Wistar rat brain to plasma at 1 mg/kg, sc after 2 hrs; format: ADME, organism-based; details: read-out: BPR
[27] = Ratio of drug uptake in Wistar rat brain to plasma at 10 mg/kg, sc after 2 hrs; format: ADME, organism-based; details: read-out: BPR; summary of the method: as §4
[28] = Plasma concentration in Wistar rat at 0.3 mg/kg, sc after 2 hrs; format: ADME, organism-based
[29] = system: Rattus norvegicus; experiment: Effect on beta2-microglobulin gene expression in Wistar rat medial prefrontal cortex at 10 mg/kg, sc after 2 hrs by qPCR method; format: ADME, organism-based; details: in vivo; summary of the method: as §5

Cc1ccc2nc(NC3=NCC4(CN5CCC4CC5)N3)oc2c1 (racemic)
IC50 [1]: 7400 nM | EC50 [2]: 35 nM | EC50 [3]: 500 nM | Emax [4]: 16% | Ratio IC50/EC50 [5]: 210 to 250 | Emax [6]: 58%

CN1C(Nc2nc3ccc(Cl)nc3s2)=NCC12CN1CCC2CC1 (racemic)
IC50 [1]: 13000 nM | EC50 [2]: 550 nM | Ratio IC50/EC50 [5]: 24

COc1ccc2nc(NC3=NCC4(CN5CCC4CC5)N3)sc2c1 (racemic)
IC50 [1]: 32000 nM | EC50 [2]: 880 nM | Ratio IC50/EC50 [5]: 36

c1cn(-c2cc(NC3=NCC4(CN5CCC4CC5)N3)ncn2)cn1 (racemic)
IC50 [1]: 6400 nM | EC50 [2]: 140 nM | Ratio IC50/EC50 [5]: 460

CN1C(Nc2nc3ccccc3s2)=NCC12CN1CCC2CC1 (configuration not stated)
IC50 [1]: 43 nM | EC50 [2]: 170 nM | EC50 [3]: 1200 nM | Emax [4]: 25% | Ratio IC50/EC50 [5]: 0.25 | Emax [6]: 67%

Clc1cnc(NC2=NCC3(CN4CCC3CC4)N2)cn1 (racemic)
IC50 [1]: 5600 nM | EC50 [2]: 990 nM | Ratio IC50/EC50 [5]: 5.7

c1ccc2oc(NC3=NCC4(CN5CCC4CC5)N3)nc2c1 (racemic)
IC50 [1]: 26 nM | EC50 [2]: 53 nM | Ratio IC50/EC50 [5]: 0.49

Clc1cnc(NC2=NCC3(CN4CCC3CC4)N2)nc1 (racemic)
IC50 [1]: 620 nM | EC50 [2]: 290 nM | EC50 [3]: 1100 nM | Emax [4]: 11% | Ratio IC50/EC50 [5]: 2.1 | Emax [6]: 44%

c1ccc2c(NC3=NCC4(CN5CCC4CC5)N3)ncnc2c1 (racemic)
IC50 [1]: 14500 nM | EC50 [2]: 530 nM | Ratio IC50/EC50 [5]: 27

Clc1ccc(NC2=NCC3(CN4CCC3CC4)N2)nc1 (racemic)
IC50 [1]: 860 nM | EC50 [2]: 1200 nM | Ratio IC50/EC50 [5]: 0.72

Clc1cccc2sc(NC3=NCC4(CN5CCC4CC5)N3)nc12 (racemic)
IC50 [1]: 38 nM | EC50 [2]: 120 nM | Ratio IC50/EC50 [5]: 0.32

Clc1ccc2nc(NC3=NCC4(CN5CCC4CC5)N3)sc2c1 (racemic)
IC50 [1]: 18000 nM | EC50 [2]: 150 nM | EC50 [3]: 1200 nM | Emax [4]: 5% | Ratio IC50/EC50 [5]: 120 | Emax [6]: 33%

Clc1ccc2nc(NC3=NCC4(CN5CCC4CC5)N3)sc2n1 (racemic)
IC50 [1]: 32000 nM | EC50 [2]: 56 nM | Ratio IC50/EC50 [5]: 570

COc1ccc2sc(NC3=NCC4(CN5CCC4CC5)N3)nc2c1 (racemic)
IC50 [1]: 51 nM | EC50 [2]: 750 nM | Ratio IC50/EC50 [5]: 0.068

COc1cc(NC2=NCC3(CN4CCC3CC4)N2)ncn1 (racemic)
IC50 [1]: > 100000 nM | EC50 [2]: 1300 nM | Ratio IC50/EC50 [5]: > 77

c1ccc2sc(NC3=NCC4(CN5CCC4CC5)N3)nc2c1 (configuration not stated)
IC50 [1]: 26 nM | fold change (FC) [7]: 1.7 | concentration at 2 h [8]: 184 nM | EC50 [2]: 26 nM | concentration at 2 h [9]: 43 nM | EC50 [3]: 200 nM | fold change (FC) [10]: 1 | concentration at 2 h [11]: 130 to 131 nM | fold change (FC) [12]: 1.9 | Emax [4]: 29% | INH [13]: 240 nM | Kp at 2 h [14]: 4.8 | fold change (FC) [15]: 1.2 | fold change (FC) [16]: 1.1 | concentration at 2 h [17]: 1920 nM | fold change (FC) [18]: 1.5 | fold change (FC) [19]: 1.5 | concentration at 2 h [20]: 524 nM | Kp at 2 h [21]: 4 | concentration at 2 h [22]: 58 nM | concentration at 2 h [23]: 460 to 463 nM | Ratio IC50/EC50 [5]: 1 | fold change (FC) [24]: 2.7 | Activity [25]: Non-Toxic | Emax [6]: 78% | Kp at 2 h [26]: 4.3 | Kp at 2 h [27]: 4.1 | concentration at 2 h [28]: 12 nM

c1ccc2nc(NC3=NCC4(CN5CCC4CC5)N3)cnc2c1 (racemic)
IC50 [1]: 1400 nM | EC50 [2]: 490 nM | Ratio IC50/EC50 [5]: 2.9

Clc1ccc2c(NC3=NCC4(CN5CCC4CC5)N3)ncnn12 (configuration not stated)
IC50 [1]: 38000 nM | EC50 [2]: 62 nM | Ratio IC50/EC50 [5]: 610

CCN1C(Nc2nc3ccc(OC)cc3s2)=NCC12CN1CCC2CC1 (racemic)
IC50 [1]: > 12000 nM | EC50 [2]: > 10000 nM | Ratio IC50/EC50 [5]: > 1

O=C(Oc1ccc(Br)cc1)N1CCN2CCC1CC2 [SSR180711]
Activity [29]: Non-Toxic | fold change (FC) [12]: 2.4 | fold change (FC) [24]: 3.9
